# The list is not random: actives were taken first. Their share in the collection is about 1.8%.
# SKN-1 inh – C. elegans SKN-1 inhibition; AID 624304; C. elegans VP596 Pgst-4::GFP/RFP ratio, acrylamide-induced, 24 h; 0.49% of 360,000 active; inhibition, % at 21.8 µM;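 active = interference check ratio from 0.5 to 1.5 plus GFP to RFP signal ratio inhibition reaching or exceeding a fixed threshold, cut at about 30% in these data, passing the limit was not always enough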
# eLon inh – inhibits E. coli Lon protease | purified E. coli Lon protease, fluorescence polarization | 0.42% of 360,000 active | P0A9M0 | AID 602123 | inhibition, % at 7.94 µM; in the data active = inhibition above about 13%, passing the limit was not always enough;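 note: 0% = enzyme with probe and DMSO and 100% = no enzyme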
# Target sequence (P0A9M0 whole entry, looked up): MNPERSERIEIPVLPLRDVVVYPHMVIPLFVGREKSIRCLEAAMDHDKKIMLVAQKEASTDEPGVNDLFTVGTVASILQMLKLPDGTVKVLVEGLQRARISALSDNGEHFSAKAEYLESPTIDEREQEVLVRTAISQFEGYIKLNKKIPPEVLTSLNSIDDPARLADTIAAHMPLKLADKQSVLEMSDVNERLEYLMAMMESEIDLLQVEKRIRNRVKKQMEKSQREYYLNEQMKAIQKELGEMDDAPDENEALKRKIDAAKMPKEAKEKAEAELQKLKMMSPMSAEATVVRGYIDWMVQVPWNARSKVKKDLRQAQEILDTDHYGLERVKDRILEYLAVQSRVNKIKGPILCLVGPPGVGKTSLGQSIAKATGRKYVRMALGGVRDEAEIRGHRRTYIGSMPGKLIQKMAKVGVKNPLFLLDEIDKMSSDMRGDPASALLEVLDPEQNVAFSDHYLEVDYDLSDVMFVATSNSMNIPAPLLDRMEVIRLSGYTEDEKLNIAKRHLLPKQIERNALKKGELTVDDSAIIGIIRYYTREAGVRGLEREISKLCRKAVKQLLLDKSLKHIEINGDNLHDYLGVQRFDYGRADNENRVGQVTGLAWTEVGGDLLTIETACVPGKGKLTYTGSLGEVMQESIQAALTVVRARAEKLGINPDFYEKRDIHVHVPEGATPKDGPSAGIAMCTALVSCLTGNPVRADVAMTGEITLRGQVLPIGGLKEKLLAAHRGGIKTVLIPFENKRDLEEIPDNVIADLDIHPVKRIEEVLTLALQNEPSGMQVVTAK
# hiPSC survival – increases survival of single human iPS cells | hiPSC single-cell survival, ATPlite luminescence; 100% = ROCK inhibitor wells, 0% = DMSO | 0.044% of 360,000 active | survival enhancement, % at 20 µM; in the data active = survival enhancement above about 18%;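 note: cells exposed to compounds for 16 hours before the ATP read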
# MT1-MMP act inh – MT1-MMP (human) activation inhibition. HT1080 RFP-PRO-GFP cells, GFP/RFP ratio fluorescence, overnight; percent of plate control window, DMSO zero. GFP/RFP ratio change, % at 20 µM. 0.061% of 360,000 active. AID 651647;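 active = GFP/RFP ratio change of at least 30% with cell ATP level not reduced by more than half and red fluorescence within 50% of control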
#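 Assay system: RFP-PRO-GFP reporter HT1080 cells; read-out basis: GFP/RFP fluorescence ratio; benchmarks: DMSO wells and RFP-L50D-GFP cells; doses: 20 µM single dose, 1% DMSO; schedule: overnight cell settling, then overnight compound exposure, 37 °C, 5% CO2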
# Tb MetRS inh – blocks T. brucei methionyl-tRNA synthetase activity; inhibition, % at 11.9 µM; purified T. brucei MetRS, ATP depletion, Kinase-Glo luminescence; 0.4% of 360,000 active;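 active = inhibition above a per-plate cutoff of the control wells' mean inhibition plus 3 SD, cut at about 5.5% in these data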;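 note: 0% = DMSO wells median and 100% = median of wells with control inhibitor compound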
#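 Assay system: T. brucei methionyl-tRNA synthetase, purified | Medium: HEPES buffer with MgCl2, KCl, DTT, spermine, BSA, pyrophosphatase | Compound: 11.9 µM single point | Incubation: 15 min enzyme-compound preincubation, 2 h reaction, 10 min detection, 25 °C | Measured by: Kinase-Glo luciferase luminescence reporting remaining unconsumed ATP | Measure: % inhibition normalized to control-well medians | Replication: Singlicate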
# PREPL inh – inhibitors of human prolyl oligopeptidase-like enzyme PREPL; Q4J6C6; recombinant PREPL, fluorescence polarization activity-based probe; inhibition, % at 5.96 µM; 0.68% of 320,000 active;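 note: 0% = enzyme with DMSO and 100% = wells lacking enzyme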
# PREPL inh cf – human PREPL inhibition, confirmation | shares compounds with PREPL inh | recombinant PREPL, fluorescence polarization activity probe | inhibition, % at 5.96 µM | 67% of 2,000 active | AID 2803;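 note: 0% = protein with DMSO and 100% = wells lacking protein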
# Starred values were filed as active, the others as inactive; nt = not tested or not shown. Cut-off read from the data, not from the text of the source, unless noted: active = inhibition above about 43%; inactive = the rest.
SMILES,SKN-1 inh,eLon inh,hiPSC survival,MT1-MMP act inh,Tb MetRS inh,PREPL inh,PREPL inh cf
CN1CCN(CCCNC(=O)c2ccc3c(c2)N(Cc2ccc(F)cc2)CCS3)CC1,4,2,0,-1,1,44*,36
Cc1ccc(-c2noc(CCC(=O)NCCN3CCc4ccccc4C3)n2)cc1,-24,-9,-5,-1,-2,17,nt
O=C(C1=C[C@H](c2ccc(C(F)(F)F)cc2)C[C@H](OCc2ccc(CO)cc2)O1)N1CCN(Cc2ccc3c(c2)OCO3)CC1,22,-3,-2,-7,0,46*,44*
Nc1ccc(N(c2ccccc2)c2ccc(N)cc2)cc1,-8,-9,-3,-4,-1,48*,26
NC(c1csc(Nc2ccccn2)n1)C1CCCCC1 (centres undefined),8,-4,-1,-6,0,nt,nt
COc1ccc(NC(=S)N2CCN(c3ccc([N+](=O)[O-])cc3)CC2)cc1OC,-6,-4,0,6,2,47*,49*
CC[C@@H](C)[C@@H]1CN([C@@H](CN2CCC[C@H]2CN2C(N)=NC[C@H]2CC(C)C)C(C)C)C(=N)N1CCc1ccc(Cl)c(Cl)c1,-23,5,-1,5,-1,47*,48*
Cc1nc(SCC(=O)NCc2ccco2)c2c(=O)n(C)c(=O)n(CC(C)C)c2n1,-2,2,0,-1,-1,5,nt
COc1cccc(C2=CC(c3ccc(N(C)C)cc3)n3nnnc3N2)c1 (centres undefined),-29,-162,0,-97,0,70*,54*
CC1(C)C(=O)Nc2ccccc2N1C(=O)COC(=O)Cc1ccc(Cl)c(Cl)c1,-13,-3,5,1,0,47*,38
O=C(C[C@@H]1C/C=C\C[C@H](Cc2ccc(F)cc2)C(=O)OC[C@H]2CCCN2C1=O)N[C@H](CO)Cc1ccccc1,16,10,-3,-2,0,46*,43
COc1ccc(-c2cc(-c3ccc(OC)c(OC)c3)n[nH]2)c(O)c1,-3,0,-2,7,0,46*,29
C(=Nc1ccc(Nc2ccccc2)cc1)c1ccc2ccccc2c1,5,-16,2,44*,-1,95*,16
Cc1ccc2nc(-c3ccccn3)c(NC3CCCC3)n2c1,14,4,-2,3,0,64*,70*
N#C/C(=C(/O)CSc1nnc(Cc2cccs2)n1C1CCCCC1)c1nc2ccccc2[nH]1,-14,-23,1,-7,1,43*,35
NS(=O)(=O)c1ccc(NC(NC(=O)c2cccnc2)C(Cl)(Cl)Cl)cc1 (centres undefined),4,1,0,-3,2,-10,nt
CC[C@@H](C)[C@@H]1CN([C@@H](C)CN2CCC[C@H]2CN2C(N)=NC[C@H]2CC(C)C)C(=N)N1CCc1ccc(Cl)c(Cl)c1,-13,-9,1,-1,0,53*,41
CN(C)c1ccc(-n2cc3c(=O)n(C)c(=O)n(C)c3c2)cc1,15,-2,2,-2,-1,30,nt
O=C(Nc1ccc(Cl)cn1)C1CCN(c2ncnc3c2nc2n3CCCCC2)CC1,-6,-6,0,8,-1,7,nt
OC(CNC1CCCC1)COc1ccc(Cl)cc1 (centres undefined),14,-9,0,1,0,-7,nt
COc1ccc(OC)c(CNc2nc3ccccc3n2CCN2CCCCC2)c1,-1,2,3,-1,-1,25,nt
Nc1ccccc1-c1ccccc1N,4,6,1,1,1,4,nt
CC[n+]1ccc(C)c2cc(P(=O)(c3ccccc3)c3ccccc3)ccc21,7,-6,-2,-3,0,57*,41
Cc1ccc(C2CC(c3cccc(Cl)c3)n3nc(N)nc3N2)cc1 (centres undefined),17,6,0,-3,0,51*,51*
COc1ccc(N2CCN(C(=O)c3ccc(Cn4c(=S)[nH]c5ccc(N6CCOCC6)cc5c4=O)cc3)CC2)cc1,-10,-1,0,-6,0,45*,45*
SMILES,SKN-1 inh,eLon inh,hiPSC survival,MT1-MMP act inh,Tb MetRS inh,PREPL inh,PREPL inh cf
CC(NS(=O)(=O)c1ccc(N)cc1)C1CC2CCC1C2 (centres undefined),6,-2,0,2,0,4,nt
Cc1ccc2nc(SCc3nc4ccccc4c(=O)[nH]3)[nH]c2c1,-7,-8,-2,-1,0,8,nt
COc1cc([N+](=O)[O-])ccc1NC(=O)NCc1cccnc1,6,-5,0,-2,0,1,nt
Cc1ccccc1C(=O)O/N=C1\CCS(=O)(=O)c2sccc21,1,5,-1,0,4,30,nt
CCNC(=O)COC(=O)C1CCN(S(=O)(=O)c2ccc3c(c2)OCCO3)CC1,11,-7,0,3,0,-2,nt
O=C(NCCNc1ccc2ccccc2c1)c1cccn2c(=O)c3sccc3nc12,nt,nt,nt,nt,nt,51*,41
O=C(NC1CC1)c1cccc(NC(=O)c2cc(S(=O)(=O)N3CCOCC3)ccc2Cl)c1,-16,-13,1,8,-1,nt,nt
Cc1oc(-c2ccccc2F)nc1CN1CCC(C(=O)NCCC2=CCCCC2)CC1,-20,2,-2,11,-1,22,nt
COc1ccccc1Nc1nc(NCCCCO)nc(N2CCCC2)n1,2,-1,0,7,0,-2,nt
COc1ccccc1OCCn1cc(/C=N/NC(=O)c2ccncc2)c2ccccc21,-4,-10,0,0,0,11,nt
CC1(C)N=C(N)N=C(N)N1c1ccc(Oc2ccc(Cl)cc2)c(Cl)c1,17,10,1,13,1,55*,52*
Cc1ccccc1C(=O)Nc1ccc(S(=O)(=O)N2CCCC2)cc1,-12,0,0,2,-1,13,nt
COc1ccc(Cn2c(SCc3ccccc3C)nc3cc(OC)c(OC)cc3c2=N)cc1,-19,-4,-2,-38,-1,62*,59*

# High-throughput results: PubChem BioAssay, several laboratories
